The record followed here is ChEMBL document CHEMBL2346521, “Synthesis, structure-activity relationship studies, and identification of novel 5,6,7,8-tetrahydroimidazo[1,5-a]pyrazine derivatives as dual orexin receptor antagonists. Part 1” (Bioorg Med Chem Lett, 2013).

Each structure is given as a SMILES string. pIC50: −log10 of the molar value.

System in the first series: not listed separately
As to the kind of experiment: Plasma protein binding in human. The format is ADME, cell-free. To be noted: read-out: PPB.
As to `CCc1nc(Cl)c2n1CCN([C@@H](C(=O)NC)c1ccccc1)[C@H]2CCc1ccc(C(F)(F)F)cc1`, the fraction unbound amounted to 0.01.
Turning to `CNC(=O)[C@@H](c1ccccc1)N1CCn2c(C3CC3)nc(Cl)c2[C@@H]1CCc1ccc(C(F)(F)F)cc1`, the fraction unbound stood at 0.01.

System in a further series: not listed separately
As to the kind of experiment: Ratio of drug level in brain to plasma in Wistar rat at 100 mg/kg, po after 3 hrs. Format: ADME, organism-based. More on the design: dose 100 mg/kg, route oral. To be noted: read-out: BPR. The gist of the method: (§1)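 Male Wistar rats dosed orally at 100 mg/kg. Brain and plasma sampled 3 h after dosing. Total compound levels given as nM and as ng/g (brain) or ng/ml (plasma). Brain/plasma ratio calculated from these total concentrations.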
As for `CCc1nc(Cl)c2n1CCN([C@@H](C(=O)NC)c1ccccc1)[C@H]2CCc1ccc(C(F)(F)F)cc1`, the Kp at 3 h turned out to be 0.07.
On to `CNC(=O)[C@@H](c1ccccc1)N1CCn2c(C3CC3)nc(Cl)c2[C@@H]1CCc1ccc(C(F)(F)F)cc1`, for which the Kp at 3 h came to 0.06.

System in the next series: not listed separately
As to the kind of experiment: Drug uptake in Wistar rat brain at 100 mg/kg, po after 3 hrs. Also on record: dose 100 mg/kg, route oral. The format is ADME, organism-based. To be noted: read-out: Drug uptake. The gist of the method:
as §1
As to `CCc1nc(Cl)c2n1CCN([C@@H](C(=O)NC)c1ccccc1)[C@H]2CCc1ccc(C(F)(F)F)cc1`, the concentration at 3 h is 303 nM.
For the compound `CNC(=O)[C@@H](c1ccccc1)N1CCn2c(C3CC3)nc(Cl)c2[C@@H]1CCc1ccc(C(F)(F)F)cc1`, the concentration at 3 h amounted to 385 nM.

System in another series: not listed separately
As to the kind of experiment: Plasma concentration in Wistar rat at 100 mg/kg, po after 3 hrs. Format: ADME, organism-based. Also on record: dose 100 mg/kg, route oral.
Details: not given
The gist of the method: as §1
Regarding `CCc1nc(Cl)c2n1CCN([C@@H](C(=O)NC)c1ccccc1)[C@H]2CCc1ccc(C(F)(F)F)cc1`, the concentration at 3 h is 4210 nM.
Compound `CNC(=O)[C@@H](c1ccccc1)N1CCn2c(C3CC3)nc(Cl)c2[C@@H]1CCc1ccc(C(F)(F)F)cc1` gave a concentration at 3 h of 6400 nM.

In another series the target is T1, Orexin receptor type 2 (Homo sapiens, UniProt O43614).
T1 sequence (O43614 whole entry): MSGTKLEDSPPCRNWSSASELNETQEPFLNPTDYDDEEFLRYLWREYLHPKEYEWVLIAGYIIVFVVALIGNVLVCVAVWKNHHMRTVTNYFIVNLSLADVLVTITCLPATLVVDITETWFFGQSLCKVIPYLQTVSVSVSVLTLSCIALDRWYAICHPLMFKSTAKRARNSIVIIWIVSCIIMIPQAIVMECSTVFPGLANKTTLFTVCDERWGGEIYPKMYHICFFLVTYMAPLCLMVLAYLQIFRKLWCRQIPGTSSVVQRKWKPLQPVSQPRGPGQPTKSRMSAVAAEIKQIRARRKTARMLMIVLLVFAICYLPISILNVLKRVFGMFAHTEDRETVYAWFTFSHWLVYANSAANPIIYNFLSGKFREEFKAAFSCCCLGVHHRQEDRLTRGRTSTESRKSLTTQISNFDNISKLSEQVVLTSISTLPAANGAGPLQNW
As to the kind of experiment: Antagonist activity at human OX2 receptor expressed in CHO cells assessed as inhibition of orexin A-induced calcium influx by FLIPR assay. Format: functional, cell-based.
Details: not given
In a few lines:
(§2)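 CHO cells stably expressing human OX1R or OX2R, loaded at 37 °C, 5% CO₂ with the calcium dye fluo-3 AM, then washed. Antagonist added at a range of concentrations before an approximately EC₈₀ orexin A challenge. Ca²⁺ mobilization read by FLIPR. IC₅₀ taken as the concentration giving 50% inhibition of the orexin A-induced calcium response, reported in nM.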
Consider `CCCc1nc(CC)n2c1C(CCc1ccc(C(F)(F)F)cc1)N([C@@H](C(=O)NC)c1ccccc1)CC2` (stereo partly specified), for which the negative-log IC50 (pIC50) was 6.65.
The same measure, in the same setting: in the case of `CCc1nc(C(C)C)c2n1CCN([C@@H](C(=O)NC)c1ccccc1)C2CCc1ccc(C(F)(F)F)cc1` (stereo partly specified) it was 5.54.
Turning to `CCc1nc(C2CC2)c2n1CCN([C@@H](C(=O)NC)c1ccccc1)[C@H]2CCc1ccc(C(F)(F)F)cc1`, the pIC50 was 7.54.
`CCc1nc(Cl)c2n1CCN([C@@H](C(=O)NC)c1ccccc1)[C@H]2CCc1ccc(C(F)(F)F)cc1`: the pIC50 was 8.05.
Still for that read-out and setting: then `CCc1nc(Cl)c2n1CCN([C@@H](C(=O)NC)c1ccccc1)[C@@H]2CCc1ccc(C(F)(F)F)cc1`, with 6.97; and `CCc1nc(C(F)(F)F)c2n1CCN([C@@H](C(=O)NC)c1ccccc1)[C@H]2CCc1ccc(C(F)(F)F)cc1`, with 7.96.
As to `CCc1nc(SC)c2n1CCN([C@@H](C(=O)NC)c1ccccc1)[C@H]2CCc1ccc(C(F)(F)F)cc1`, the pIC50 was 7.85.
Same read-out and setting: in the case of `CCc1nc(C(=O)NC)c2n1CCN([C@@H](C(=O)NC)c1ccccc1)C2CCc1ccc(C(F)(F)F)cc1` (stereo partly specified) it was 7.42.
Still for that read-out and setting: in the case of `CCc1nc(C(=O)N(C)C)c2n1CCN([C@@H](C(=O)NC)c1ccccc1)C2CCc1ccc(C(F)(F)F)cc1` (stereo partly specified) it was 6.95; in that of `CNC(=O)[C@@H](c1ccccc1)N1CCn2c(C)nc(Cl)c2[C@@H]1CCc1ccc(C(F)(F)F)cc1`, 7.89; in that of `CCCc1nc(Cl)c2n1CCN([C@@H](C(=O)NC)c1ccccc1)[C@H]2CCc1ccc(C(F)(F)F)cc1`, 7.22.
On the same count and under the same terms, in the case of `CNC(=O)[C@@H](c1ccccc1)N1CCn2c(C(C)C)nc(Cl)c2[C@@H]1CCc1ccc(C(F)(F)F)cc1` it was 7.96.
With `CNC(=O)[C@@H](c1ccccc1)N1CCn2c(C3CC3)nc(Cl)c2[C@@H]1CCc1ccc(C(F)(F)F)cc1`, the pIC50 is 8.05.
In the case of `CNC(=O)[C@@H](c1ccccc1)N1CCn2c(CC3CC3)nc(Cl)c2[C@@H]1CCc1ccc(C(F)(F)F)cc1`, the pIC50 is 7.46.
With `CCc1nc(C)c2n1CCN([C@@H](C(=O)NC)c1ccccc1)C2CCc1ccc(C(F)(F)F)cc1` (mixture of isomers), the pIC50 was 7.62.
The same measure, in the same setting: then `CCc1nc(CC)n2c1C(CCc1ccc(C(F)(F)F)cc1)N([C@@H](C(=O)NC)c1ccccc1)CC2` (mixture of isomers), with 7.70; and `CCc1nc(I)c2n1CCN([C@@H](C(=O)NC)c1ccccc1)C2CCc1ccc(C(F)(F)F)cc1` (mixture of isomers), with 7.64; and `CCc1nc(OC)c2n1CCN([C@@H](C(=O)NC)c1ccccc1)C2CCc1ccc(C(F)(F)F)cc1` (mixture of isomers), with 7.14.
The same measure, in the same setting: then `CCOc1nc(CC)n2c1C(CCc1ccc(C(F)(F)F)cc1)N([C@@H](C(=O)NC)c1ccccc1)CC2` (mixture of isomers), with 5.56; and `CCc1nc(C#N)c2n1CCN([C@@H](C(=O)NC)c1ccccc1)C2CCc1ccc(C(F)(F)F)cc1` (mixture of isomers), with 8.00; and `CCc1nc(C(N)=O)c2n1CCN([C@@H](C(=O)NC)c1ccccc1)C2CCc1ccc(C(F)(F)F)cc1` (mixture of isomers), with 6.71.
Still for that read-out and setting: in the case of `CNC(=O)[C@@H](c1ccccc1)N1CCn2c(COC)nc(Cl)c2[C@@H]1CCc1ccc(C(F)(F)F)cc1` (mixture of isomers) it was 7.60.
As to `CCc1ncc2n1CCN([C@@H](C(=O)NC)c1ccccc1)C2CCc1ccc(C(F)(F)F)cc1` (mixture of isomers), the pIC50 is 6.71.
Same read-out and setting: then `C=Cc1nc(CC)n2c1C(CCc1ccc(C(F)(F)F)cc1)N([C@@H](C(=O)NC)c1ccccc1)CC2` (single isomer, unassigned), with 7.64.

In a further series the target is T2, Orexin/Hypocretin receptor type 1 (Homo sapiens, UniProt O43613).
T2 sequence (O43613 whole entry): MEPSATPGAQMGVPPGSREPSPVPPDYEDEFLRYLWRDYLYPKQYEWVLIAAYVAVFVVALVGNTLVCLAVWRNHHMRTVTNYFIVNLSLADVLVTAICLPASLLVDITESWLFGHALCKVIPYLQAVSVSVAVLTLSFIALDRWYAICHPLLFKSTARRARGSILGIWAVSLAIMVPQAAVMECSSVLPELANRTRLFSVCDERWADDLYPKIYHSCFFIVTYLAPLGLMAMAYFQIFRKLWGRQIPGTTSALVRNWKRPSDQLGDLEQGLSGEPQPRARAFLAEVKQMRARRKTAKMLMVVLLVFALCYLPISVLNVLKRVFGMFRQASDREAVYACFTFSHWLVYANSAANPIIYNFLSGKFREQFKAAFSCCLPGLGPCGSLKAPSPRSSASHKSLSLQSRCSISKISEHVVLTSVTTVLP
As to the kind of experiment: Antagonist activity at human OX1 receptor expressed in CHO cells assessed as inhibition of orexin A-induced calcium influx by FLIPR assay. Format: functional, cell-based.
Details: not given
In a few lines: as §2
For the compound `CCCc1nc(CC)n2c1C(CCc1ccc(C(F)(F)F)cc1)N([C@@H](C(=O)NC)c1ccccc1)CC2` (stereo partly specified), the pIC50 was less than 5.00.
With `CCc1nc(C(C)C)c2n1CCN([C@@H](C(=O)NC)c1ccccc1)C2CCc1ccc(C(F)(F)F)cc1` (stereo partly specified), the pIC50 was less than 5.00.
For `CCc1nc(C2CC2)c2n1CCN([C@@H](C(=O)NC)c1ccccc1)[C@H]2CCc1ccc(C(F)(F)F)cc1`, the pIC50 is 5.38.
The same measure, in the same setting: in the case of `CCc1nc(Cl)c2n1CCN([C@@H](C(=O)NC)c1ccccc1)[C@H]2CCc1ccc(C(F)(F)F)cc1` it was 7.40; in that of `CCc1nc(Cl)c2n1CCN([C@@H](C(=O)NC)c1ccccc1)[C@@H]2CCc1ccc(C(F)(F)F)cc1`, 6.55.
As to `CCc1nc(C(F)(F)F)c2n1CCN([C@@H](C(=O)NC)c1ccccc1)[C@H]2CCc1ccc(C(F)(F)F)cc1`, the pIC50 was 5.97.
Take `CCc1nc(SC)c2n1CCN([C@@H](C(=O)NC)c1ccccc1)[C@H]2CCc1ccc(C(F)(F)F)cc1`: the pIC50 was 7.07.
Still for that read-out and setting: then `CCc1nc(C(=O)NC)c2n1CCN([C@@H](C(=O)NC)c1ccccc1)C2CCc1ccc(C(F)(F)F)cc1` (stereo partly specified), with 6.31; and `CCc1nc(C(=O)N(C)C)c2n1CCN([C@@H](C(=O)NC)c1ccccc1)C2CCc1ccc(C(F)(F)F)cc1` (stereo partly specified), with 6.46.
Still for that read-out and setting: in the case of `CNC(=O)[C@@H](c1ccccc1)N1CCn2c(C)nc(Cl)c2[C@@H]1CCc1ccc(C(F)(F)F)cc1` it was 7.05.
With `CCCc1nc(Cl)c2n1CCN([C@@H](C(=O)NC)c1ccccc1)[C@H]2CCc1ccc(C(F)(F)F)cc1`, the negative-log IC50 (pIC50) was 6.34.
Same read-out and setting: in the case of `CNC(=O)[C@@H](c1ccccc1)N1CCn2c(C(C)C)nc(Cl)c2[C@@H]1CCc1ccc(C(F)(F)F)cc1` it was 6.50; in that of `CNC(=O)[C@@H](c1ccccc1)N1CCn2c(C3CC3)nc(Cl)c2[C@@H]1CCc1ccc(C(F)(F)F)cc1`, 7.51.
Still for that read-out and setting: in the case of `CNC(=O)[C@@H](c1ccccc1)N1CCn2c(CC3CC3)nc(Cl)c2[C@@H]1CCc1ccc(C(F)(F)F)cc1` it was 5.85; in that of `CCc1nc(C)c2n1CCN([C@@H](C(=O)NC)c1ccccc1)C2CCc1ccc(C(F)(F)F)cc1` (mixture of isomers), less than 5.00.
On the same count and under the same terms, in the case of `CCc1nc(CC)n2c1C(CCc1ccc(C(F)(F)F)cc1)N([C@@H](C(=O)NC)c1ccccc1)CC2` (mixture of isomers) it was less than 5.00.
Consider `CCc1nc(I)c2n1CCN([C@@H](C(=O)NC)c1ccccc1)C2CCc1ccc(C(F)(F)F)cc1` (mixture of isomers), for which the pIC50 is 6.14.
The same measure, in the same setting: then `CCc1nc(OC)c2n1CCN([C@@H](C(=O)NC)c1ccccc1)C2CCc1ccc(C(F)(F)F)cc1` (mixture of isomers), with 6.87; and `CCOc1nc(CC)n2c1C(CCc1ccc(C(F)(F)F)cc1)N([C@@H](C(=O)NC)c1ccccc1)CC2` (mixture of isomers), with 5.40; and `CCc1nc(C#N)c2n1CCN([C@@H](C(=O)NC)c1ccccc1)C2CCc1ccc(C(F)(F)F)cc1` (mixture of isomers), with 6.27.
The same measure, in the same setting: then `CCc1nc(C(N)=O)c2n1CCN([C@@H](C(=O)NC)c1ccccc1)C2CCc1ccc(C(F)(F)F)cc1` (mixture of isomers), with less than 5.00; and `CNC(=O)[C@@H](c1ccccc1)N1CCn2c(COC)nc(Cl)c2[C@@H]1CCc1ccc(C(F)(F)F)cc1` (mixture of isomers), with 5.78.
The same measure, in the same setting: in the case of `CCc1ncc2n1CCN([C@@H](C(=O)NC)c1ccccc1)C2CCc1ccc(C(F)(F)F)cc1` (mixture of isomers) it was less than 5.00; in that of `C=Cc1nc(CC)n2c1C(CCc1ccc(C(F)(F)F)cc1)N([C@@H](C(=O)NC)c1ccccc1)CC2` (single isomer, unassigned), 6.82.
